Bioassay records deposited in PubChem by several laboratories.
DAGLB inh – diacylglycerol lipase beta (human) inhibition | AID 504411 | HEK293T DAGLB membrane lysate, EnzChek fluorogenic substrate | inhibition, % at 5.17 µM | Q8NCG7 | hit rate 0.059% among 340,000; in the data active = inhibition above about 34%
GRK2 aptamer HTS – inhibitors of human GRK2 displacing RNA aptamer | P25098 | bead flow cytometry, FAM-aptamer displacement from GRK2 | inhibition of aptamer binding, % at 10 µM | hit rate 0.59% among 330,000;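 active = inhibition of aptamer binding above 40%, roughly 3 SD of noise, on plates passing a quality check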;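 also: median bead fluorescence of bound FAM aptamer so fluorescent compounds give negative values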
Target sequence (P25098 whole entry, looked up): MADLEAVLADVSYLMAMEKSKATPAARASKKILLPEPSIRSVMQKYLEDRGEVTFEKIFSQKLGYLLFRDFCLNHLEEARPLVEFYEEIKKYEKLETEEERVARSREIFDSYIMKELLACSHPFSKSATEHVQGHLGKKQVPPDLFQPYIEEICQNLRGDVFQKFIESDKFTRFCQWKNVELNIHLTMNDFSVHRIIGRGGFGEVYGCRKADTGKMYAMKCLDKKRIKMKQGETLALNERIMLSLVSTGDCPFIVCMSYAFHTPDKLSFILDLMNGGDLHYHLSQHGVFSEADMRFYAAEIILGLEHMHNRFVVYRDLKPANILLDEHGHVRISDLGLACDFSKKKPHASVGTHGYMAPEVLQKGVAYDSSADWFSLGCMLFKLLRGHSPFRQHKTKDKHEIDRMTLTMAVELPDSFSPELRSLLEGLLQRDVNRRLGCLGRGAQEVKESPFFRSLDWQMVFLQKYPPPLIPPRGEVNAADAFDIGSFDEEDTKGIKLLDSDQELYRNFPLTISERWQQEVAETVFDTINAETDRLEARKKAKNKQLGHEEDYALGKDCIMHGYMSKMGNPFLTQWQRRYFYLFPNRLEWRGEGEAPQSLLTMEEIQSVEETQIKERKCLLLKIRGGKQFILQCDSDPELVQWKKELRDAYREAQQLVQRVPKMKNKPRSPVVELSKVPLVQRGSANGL
HCV NS3 hel inh – HCV NS3 helicase inhibition | NS3 helicase DNA unwinding, Cy5 molecular beacon fluorescence | inhibition, % at 10.9 µM | hit rate 0.56% among 290,000 | AID 1800;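 active = inhibition above the mean of all tested compounds plus 3 SD, set per campaign, cut at about 35% in these data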
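Test system: hepatitis C virus NS3 helicase domain fragment enzyme. Also added: annealed dual-labelled DNA beacon duplex, ATP-started. Timing: 60 min unwinding reaction at 25 °C after ATP addition. Technique: Cy5 fluorescence. Measure: % inhibition of unwinding.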
HCV core dimer – blocks dimerization of HCV core protein; TR-FRET GST/Flag-core106 dimerization, 1536-well; inhibition, % at 5 µM; hit rate 0.33% among 300,000;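 active = inhibition above the mean of all tested compounds plus 3 SD, set per screening campaign, cut at about 45% in these data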
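Material: GST/Flag-tagged HCV core106 proteins. Incubation: 4 h, 22.5 °C incubation. Read-out basis: inhibition (%) from 671 over 617 nm ratio. Measured by: TR-FRET, excitation 340 nm, emission 617 and 671 nm.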
GPR7 antagonist – human neuropeptides B/W receptor 1 antagonism | P48145 | GPR7-expressing cells, fluorescence antagonist assay | inhibition, % at 4.4 µM | hit rate 1.1% among 290,000; in the data active = inhibition above about 16%, passing the limit was not always enough;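 also: cells stimulated with the agonist NPW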
DNA FID counter-1 – counter-screen for HCV NS3 helicase inhibitors: DNA intercalator displacement | DNA fluorescent intercalator displacement, fluorescence | inhibition, % at 7.9 µM | hit rate 0.17% among 290,000;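 also: higher means more ethidium bromide displaced from hairpin DNA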
NS3 hel confirm – confirmation of Hepatitis C virus NS3 helicase inhibitors. shares compounds with HCV NS3 hel inh. NS3 helicase DNA unwinding, Cy5 molecular beacon fluorescence. inhibition, % at 10.9 µM. hit rate 31% among 1,600;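 active = inhibition above the mean of all tested compounds plus 3 SD, cutoff set per campaign, cut at about 36% in these data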
DNA FID counter-2 – intercalator displacement, NS3 helicase counter-screen; inhibition, % at 7.9 µM; hit rate 4% among 1,600; shares compounds with HCV NS3 hel inh; DNA fluorescent intercalator displacement, fluorescence;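 also: higher means more displacement of ethidium bromide from the DNA hairpin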
DNA FID DR – displaces fluorescent intercalator from DNA, HCV helicase counter-screen; shares compounds with HCV NS3 hel inh; fluorescent intercalator displacement from DNA, fluorescence; IC50, µM; 120 tested, under 10 active; AID 2172; call rule not given here
Large screens that a line does not name were inactive (follow-up assays come after a bar, where shown). An excerpt weighted towards active compounds, which were near 2.2% of everything screened. Rule as the data show it, unless noted: active = inhibition above about 37%; inactive = the rest.

O=C(NC1CCCC1)c1ccc2nc(-c3ccco3)c(-c3ccco3)nc2c1	HCV NS3 hel inh 37 | NS3 hel confirm 115 | DNA FID counter-2 inactive | DNA FID DR inactive
COC(=O)c1sc(N2C(=O)C(O)=C(C(=O)c3ccc(C)o3)C2c2cc(OC)ccc2OC)nc1C (stereo unspecified)	HCV NS3 hel inh 53.6 | NS3 hel confirm 92.8 | DNA FID counter-2 inactive | DNA FID DR inactive
COc1cc(/C=C2/SC(=S)NC2=O)ccc1OS(=O)(=O)c1ccc(C)cc1	HCV NS3 hel inh 52.9 | NS3 hel confirm 58.8 | DNA FID counter-2 inactive
CCOc1ccc(/C=C2\SC(=S)N(NS(=O)(=O)c3ccccc3)C2=O)cc1OC	HCV NS3 hel inh 42 | NS3 hel confirm 79 | DNA FID counter-2 inactive
NC1=C(c2ccccc2)C(=O)NC1=O	HCV NS3 hel inh 37 | NS3 hel confirm inactive | DNA FID counter-2 inactive
CC(=O)N1CCCc2cc(S(=O)(=O)N3CCCC(C)C3)ccc21 (stereo unspecified)	none
CCCC(O)(CCC)C(=O)NN(C(=O)OC)c1ccccc1	none
CCS(=O)(=O)Nc1ccc(C2=NN(S(C)(=O)=O)C(c3cccs3)C2)cc1 (stereo unspecified)	none
O=C(O)C(Cc1ccccc1)Nc1ccc([N+](=O)[O-])cc1[N+](=O)[O-] (stereo unspecified)	HCV NS3 hel inh 38.4 | NS3 hel confirm inactive | DNA FID counter-2 inactive
CCN1C/C(=C/c2ccc(N3CCOCC3)cc2)C(=O)/C(=C/c2ccc(N3CCOCC3)cc2)C1	HCV NS3 hel inh 51 | NS3 hel confirm inactive | DNA FID counter-2 inactive
O=S(=O)(Nc1ccc2c(c1)OCCO2)c1c(F)cccc1F	none
Cc1oc(S(=O)(=O)N2CCOCC2)cc1C(=O)Nc1ccc(Cl)cc1	none
Cc1ccc(COn2c(-c3ccc(Cl)cc3)nc3ccc([N+](=O)[O-])cc32)cc1	none
Fc1ccc(-[n+]2nc(Nc3ccccc3)sc2-c2c3ccccc3cc3ccccc23)cc1	none
O=C1N=c2ccccc2=C1c1sc(NS(=O)(=O)c2ccccc2)nc1O	none
COc1ccc2[nH]cc(CCNC(=O)c3ccccc3Cl)c2c1	none
COC(=O)c1ccc(CNC(=O)C(Cc2ccccc2)NC(=O)c2ccccc2)cc1 (stereo unspecified)	none (no result: GRK2 aptamer HTS, HCV NS3 hel inh, HCV core dimer, GPR7 antagonist, DNA FID counter-1)
Oc1c(Br)cc(/C=N/n2c(-c3ccccc3)n[nH]c2=S)c(Br)c1O	HCV NS3 hel inh 39.0 (no result: DAGLB inh) | NS3 hel confirm 65.2 | DNA FID counter-2 inactive
CC(C)CC(=O)Nc1c2c(nn1-c1cccc(Cl)c1)CS(=O)C2 (stereo unspecified)	none
O=C1/C(=C/c2cccs2)CCC/C1=C\c1cccs1	HCV NS3 hel inh 72 | NS3 hel confirm inactive | DNA FID counter-2 inactive
CCc1ccc(N2NC(=O)/C(=C/C=C/c3ccco3)C2=O)cc1	HCV NS3 hel inh 50 | NS3 hel confirm 46 | DNA FID counter-2 inactive
CSc1ccc(/C=C/C(=O)OCC(=O)N2CCN(c3ccccc3)CC2)cc1	none (no result: GRK2 aptamer HTS, HCV NS3 hel inh, HCV core dimer, GPR7 antagonist, DNA FID counter-1)
COc1ccc(C2=NN(C(=O)CCC(=O)O)C(c3ccc(Br)cc3)C2)cc1 (stereo unspecified)	HCV NS3 hel inh 38 | NS3 hel confirm inactive | DNA FID counter-2 inactive
Cc1c(NC(=O)C(C)OC(=O)c2c3c(nc4ccccc24)CCC3)c(=O)n(-c2ccccc2)n1C (stereo unspecified)	HCV NS3 hel inh 39 | NS3 hel confirm inactive | DNA FID counter-2 inactive
O=C1OC(c2ccco2)=N/C1=C\c1ccc(-c2cccc(C(F)(F)F)c2)o1	HCV NS3 hel inh 36.8 | NS3 hel confirm 47.2 | DNA FID counter-2 inactive | DNA FID DR inactive
